Data reported in ChEMBL document CHEMBL1142057, “Inhibition of the G2 DNA damage checkpoint by oliveroline isolated from Duguetia odorata” (J Nat Prod, 2007).
Activity calls are given as the source filed them. No cut-off for these calls is given here.

Assays:
[1] = tested on: MCF7; assay: Inhibition of 6.5 Gy [60Co]-induced G2 DNA damage check point in MCF7 mp53 cells; assay type: functional, cell-based; conditions: Homo sapiens
Procedure, shortened: (§1)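 MCF-7 mp53 cells seeded at 2 × 10^5 cells/dish, cultured 24 h, then given 6.5 Gy (60Co, 1.2 Gy/min). Sixteen hours later (90% in G2), compound added with 100 ng/mL nocodazole for 8 h. Cells fixed in 70% EtOH, stained with mitosis-specific antibody GF-7 and propidium iodide. 20 000 events per sample read by flow cytometry as % cells escaping G2 arrest. DMSO carrier control.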

[2] = tested on: MCF7; assay: Inhibition of 6.5 Gy [60Co]-induced G2 DNA damage check point in MCF7 mp53 cells at >10 uM; assay type: functional, cell-based; conditions: Homo sapiens; procedure, shortened: as §1
[3] = tested on: MCF7; assay: Inhibition of cell proliferation in MCF7 mp53 cells in presence of 6.5 Gy [60Co]-induced DNA damage; assay type: functional, cell-based; conditions: Homo sapiens
Procedure, shortened: (§2)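 MCF-7 mp53 cells seeded at 1000 cells/well and grown overnight. Compound applied over a concentration range for 24 h (DMSO ≤1% final), then irradiated with 0 or 6.5 Gy. Compound removed 24 h later and cells grown in fresh medium until untreated cells neared confluence (typically 4-6 days). Proliferation read by MTT, 2 h at 37 °C, SDS/DMF solubilisation, absorbance 570 nm. IC50 reported.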

[4] = tested on: MCF7; assay: Inhibition of cell proliferation in MCF7 mp53 cells in absence of 6.5 Gy [60Co]-induced DNA damage; assay type: functional, cell-based; conditions: Homo sapiens; procedure, shortened: as §2
[5] = tested on: MCF7; assay: Inhibition of 6.5 Gy [60Co]-induced G2 DNA damage check point in MCF7 mp53 cells at 10 uM; assay type: functional, Homo sapiens; design: scale not given: the % may be the effect or the level left; procedure, shortened: as §1
[6] = biological target: T1, Serine/threonine-protein kinase Chk1 (Homo sapiens) (UniProt O14757); assay: Inhibition of Chk1
T1 sequence (whole entry): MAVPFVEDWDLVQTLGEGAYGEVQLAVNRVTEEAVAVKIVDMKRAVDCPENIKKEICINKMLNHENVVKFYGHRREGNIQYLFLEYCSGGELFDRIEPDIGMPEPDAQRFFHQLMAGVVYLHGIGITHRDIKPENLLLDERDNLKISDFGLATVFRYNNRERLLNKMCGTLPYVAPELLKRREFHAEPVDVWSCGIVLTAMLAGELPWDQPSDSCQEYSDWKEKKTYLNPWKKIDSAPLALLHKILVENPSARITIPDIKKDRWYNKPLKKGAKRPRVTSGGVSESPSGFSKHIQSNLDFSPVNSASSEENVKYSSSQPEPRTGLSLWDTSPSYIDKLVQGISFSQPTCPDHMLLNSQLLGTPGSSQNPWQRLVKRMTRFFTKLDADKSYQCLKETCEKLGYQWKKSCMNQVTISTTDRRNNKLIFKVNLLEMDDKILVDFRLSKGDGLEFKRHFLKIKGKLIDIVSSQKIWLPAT

[7] = tested on: MCF7; assay: Inhibition of 6.5 Gy [60Co]-induced G2 DNA damage check point in MCF7 mp53 cells at 50 uM; assay type: functional, Homo sapiens; design: scale not given: the % may be the effect or the level left; procedure, shortened: as §1

| SMILES | Activity [1] | Activity [2] | IC50 [3] [µM] | IC50 [4] [µM] | Activity [5] [%] | Activity [6] | Activity [7] [%] |
| --- | --- | --- | --- | --- | --- | --- | --- |
| COc1cc2c(cc1O)CC[n+]1cc3cc(OC)c(OC)cc3cc1-2 [DEHYDRODISCRETINE] | inactive | inactive | 7 | 25 |  |  |  |
| COc1cc2c(cc1OC)-c1cc3cc(OC)c(OC)cc3c[n+]1CC2 [PSEUDOPALMATINE] | inactive | inactive | 80 | 250 |  |  |  |
| O=C1NC(=O)c2c1c1c3ccccc3[nH]c1n1cncc21 [ISOGRANULATIMIDE] |  |  |  |  | 35 |  |  |
| CN1CCc2cc3c(c4c2[C@H]1[C@@H](O)c1ccccc1-4)OCO3 [OLIVEROLINE] | Dose-dependent effect | Active | 20 | 45 |  | inactive | 35 |
